According to ChEMBL document CHEMBL1131015, “Homonojirimycin isomers and N-alkylated homonojirimycins: structural and conformational basis of inhibition of glycosidases” (J Med Chem, 1998):

Legend:
[1] = Inhibitory activity measured against beta-galactosidase of rat intestinal lactase by colorimetric assay using the D-glucose oxidase-peroxidase method
Procedure, shortened: (§1)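 Enzyme source was brush border membranes from the intestine of male Wistar rats. Each activity was run with the appropriate disaccharide as substrate at that enzyme's optimum pH. Released D-glucose was quantified colorimetrically by the glucose oxidase–peroxidase method.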

[2] = Inhibitory activity measured against beta-galactosidase of bovine liver by colorimetric assay using the D-glucose oxidase-peroxidase method; set-up: species or system Bos taurus; conditions: in the assay text read “p-nitrophenyl glycoside method” for “D-glucose oxidase-peroxidase method”
Procedure, shortened: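 Activity was measured with the appropriate p-nitrophenyl glycoside as substrate at each enzyme's optimum pH. The reaction was stopped with 400 mM Na2CO3, and released p-nitrophenol was read spectrophotometrically at 400 nm.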

Bos taurus = species: Bos taurus; conditions: 1000 uM
[3] = target: Alpha-galactosidase (Coffea arabica) (UniProt Q42656); conditions: 1000 uM
Rattus norvegicus = species: Rattus norvegicus; conditions: 1000 uM
[4] = target: T1, Tissue alpha-L-fucosidase (Rattus norvegicus) (UniProt P17164); conditions: 1000 uM
T1 sequence (whole entry): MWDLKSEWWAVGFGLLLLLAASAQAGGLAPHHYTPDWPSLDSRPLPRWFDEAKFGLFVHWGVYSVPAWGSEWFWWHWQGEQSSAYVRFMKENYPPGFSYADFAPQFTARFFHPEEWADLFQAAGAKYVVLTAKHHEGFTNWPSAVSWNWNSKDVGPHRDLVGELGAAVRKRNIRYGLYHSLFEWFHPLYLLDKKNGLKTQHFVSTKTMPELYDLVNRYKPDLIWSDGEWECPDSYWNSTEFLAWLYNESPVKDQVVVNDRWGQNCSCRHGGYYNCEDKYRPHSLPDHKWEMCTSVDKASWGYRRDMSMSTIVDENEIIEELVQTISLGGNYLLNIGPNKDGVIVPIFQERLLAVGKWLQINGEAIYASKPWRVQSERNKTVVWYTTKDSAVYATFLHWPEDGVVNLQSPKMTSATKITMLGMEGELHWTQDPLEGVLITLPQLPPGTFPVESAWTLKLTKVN

[5] = Inhibitory activity measured against beta-galactosidase of rat intestinal lactase by colorimetric assay using the D-glucose oxidase-peroxidase method.; procedure, shortened: as §1

Alpha-galactosidase (Coffea arabica), sequence (Q42656 whole entry, looked up): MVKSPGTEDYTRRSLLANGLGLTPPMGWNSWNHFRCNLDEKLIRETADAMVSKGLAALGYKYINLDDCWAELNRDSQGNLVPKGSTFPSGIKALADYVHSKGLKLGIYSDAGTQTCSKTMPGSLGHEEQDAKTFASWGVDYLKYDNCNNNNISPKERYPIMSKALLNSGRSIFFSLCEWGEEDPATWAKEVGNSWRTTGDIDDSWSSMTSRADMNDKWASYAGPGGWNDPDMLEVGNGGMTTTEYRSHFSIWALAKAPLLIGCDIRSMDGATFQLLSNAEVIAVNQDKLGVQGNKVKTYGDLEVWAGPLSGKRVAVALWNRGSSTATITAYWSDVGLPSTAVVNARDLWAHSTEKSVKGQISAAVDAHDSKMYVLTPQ

IC50 [1] | IC50 [2] | inhibition (Bos taurus) | inhibition [3] | inhibition (Rattus norvegicus) | inhibition [4] | IC50 [5] | Structure (SMILES)
 |  | < 50% | < 50% | < 50% | < 50% |  | OC[C@H]1N[C@H](CO)[C@@H](O)[C@H](O)[C@H]1O
 |  | < 50% | < 50% | < 50% |  |  | OC[C@H]1N[C@H](CO)[C@@H](O)C(O)[C@@H]1O (stereo partly drawn)

Second part, the compound before the results:

Structure (SMILES) | IC50 [1] | IC50 [2] | inhibition (Bos taurus) | inhibition [3] | inhibition (Rattus norvegicus) | inhibition [4] | IC50 [5]
OCC1NC(CO)[C@@H](O)C(O)C1O (stereo partly drawn) | 130 µM | 86 µM |  |  |  |  | 
OC[C@@H]1N[C@H](CO)[C@@H](O)[C@H](O)[C@@H]1O |  |  | < 50% | < 50% | < 50% |  | 
OC[C@@H]1N[C@H](CO)[C@@H](O)[C@H](O)[C@H]1O |  |  | < 50% | < 50% | < 50% | < 50% | 
OC[C@H]1N[C@H](CO)[C@H](O)C(O)[C@H]1O (stereo partly drawn) |  |  |  |  |  | < 50% | 290 µM
